Assay results: ChEMBL document CHEMBL4043093, “2-Oxo-3, 4-dihydropyrimido[4, 5-d]pyrimidinyl derivatives as new irreversible pan fibroblast growth factor receptor (FGFR) inhibitors” (Eur J Med Chem, 2017)

Experiments:
[1] = molecular target: Activin receptor type-2B (Homo sapiens) (UniProt Q13705); assay: Inhibition of wild-type human ACVR2B (H169 to D504 residues) expressed in Escherichia coli BL21 assessed as residual activity at 1000 nM after 30 mins by Kinomescan method relative to control
Procedure, shortened: (§1)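 Single-point screen at a fixed 1 µM, run within a 456-kinase DiscoveRx KINOMEscan panel. Each kinase's read-out is Percent Control, i.e. signal relative to a control without compound. Hits were scored by a Percent Control < 35 cut-off, and an S(35) selectivity score was calculated across the non-mutant kinases.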

[2] = molecular target: RAC-alpha serine/threonine-protein kinase (Homo sapiens) (UniProt P31749); assay: Inhibition of wild-type human partial length AKT1 expressed in Escherichia coli BL21 assessed as residual activity at 1000 nM after 30 mins by Kinomescan method relative to control
[3] = molecular target: Protein-tyrosine kinase 6 (Homo sapiens) (UniProt Q13882); assay: Inhibition of wild-type human partial length BRK (L166 to T451 residues) expressed in Escherichia coli BL21 assessed as residual activity at 1000 nM after 30 mins by Kinomescan method relative to control
[4] = molecular target: Cyclin-dependent kinase 4/cyclin D1 (Homo sapiens) (UniProt P11802+P24385); assay: Inhibition of wild-type human full length CDK4/cyclinD1 (M1 to E303 residues) expressed in HEK293 cells assessed as residual activity at 1000 nM after 30 mins by Kinomescan method relative to control; type: cell-based; procedure, shortened: as §1
[5] = molecular target: Casein kinase I isoform alpha-like (Homo sapiens) (UniProt Q8N752); assay: Inhibition of wild-type human full length CSNK1A1L (M1 to N337 residues) expressed in Escherichia coli BL21 assessed as residual activity at 1000 nM after 30 mins by Kinomescan method relative to control; procedure, shortened: as §1
[6] = molecular target: Serine/threonine-protein kinase DCLK3 (Homo sapiens) (UniProt Q9C098); assay: Inhibition of wild-type human partial length DCAMKL3 (E140 to V628 residues) expressed in Escherichia coli BL21 assessed as residual activity at 1000 nM after 30 mins by Kinomescan method relative to control
[7] = molecular target: Dual specificity tyrosine-phosphorylation-regulated kinase 1B (Homo sapiens) (UniProt Q9Y463); assay: Inhibition of wild-type human full length DYRK1B (M1 to S629 residues) expressed in Escherichia coli BL21 assessed as residual activity at 1000 nM after 30 mins by Kinomescan method relative to control
Procedure, shortened: (§2)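 Single-concentration screen at 1 µM across a 456-kinase KINOMEscan panel. The read-out is Percent Control for each kinase.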

[8] = molecular target: Dual specificity tyrosine-phosphorylation-regulated kinase 2 (Homo sapiens) (UniProt Q92630); assay: Inhibition of wild-type human full length DYRK2 (M1 to S528 residues) expressed in HEK293 cells assessed as residual activity at 1000 nM after 30 mins by Kinomescan method relative to control; type: cell-based; procedure, shortened: as §2
[9] = test system: Epidermal growth factor receptor (Homo sapiens), P00533 [L858R]; assay: Inhibition of human partial length EGFR L858R mutant (R669 to V1011 residues) expressed in Escherichia coli BL21 assessed as residual activity at 1000 nM after 30 mins by Kinomescan method relative to control
Procedure, shortened: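 KINOMEscan binding panel of 456 kinases, with the test compound at a single concentration of 1 µM. Read-out is Percent Control.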

[10] = molecular target: Receptor tyrosine-protein kinase erbB-3 (Homo sapiens) (UniProt P21860); assay: Inhibition of wild-type human partial length ERBB3 (G684 to A987 residues) expressed in HEK293 cells assessed as residual activity at 1000 nM after 30 mins by Kinomescan method relative to control; type: cell-based
[11] = molecular target: Beta-adrenergic receptor kinase 1 (Homo sapiens) (UniProt P25098); assay: Inhibition of wild-type human full length GRK2 (M1 to L689 residues) expressed in HEK293 cells assessed as residual activity at 1000 nM after 30 mins by Kinomescan method relative to control; type: cell-based; procedure, shortened: as §2
[12] = molecular target: Serine/threonine-protein kinase STK11 (Homo sapiens) (UniProt Q15831); assay: Inhibition of wild-type human full length LKB1 (M1 to Q433 residues) expressed in Escherichia coli BL21 assessed as residual activity at 1000 nM after 30 mins by Kinomescan method relative to control; procedure, shortened: as §2
[13] = molecular target: Mitogen-activated protein kinase kinase kinase 1 (Homo sapiens) (UniProt Q13233); assay: Inhibition of wild-type human partial length MAP3K1 (L1202 to W1512 residues) expressed in HEK293 cells assessed as residual activity at 1000 nM after 30 mins by Kinomescan method relative to control; type: cell-based
[14] = molecular target: Mitogen-activated protein kinase kinase kinase 2 (Homo sapiens) (UniProt Q9Y2U5); assay: Inhibition of wild-type human partial length MAP3K2 (S315 to H619 residues) expressed in HEK293 cells assessed as residual activity at 1000 nM after 30 mins by Kinomescan method relative to control; type: cell-based
[15] = molecular target: Serine/threonine-protein kinase Nek1 (Homo sapiens) (UniProt Q96PY6); assay: Inhibition of wild-type human partial length NEK1 (M1 to K278 residues) expressed in Escherichia coli BL21 assessed as residual activity at 1000 nM after 30 mins by Kinomescan method relative to control
[16] = test system: Plasmodium falciparum; assay: Inhibition of wild-type Plasmodium falciparum full length PK5 (M1 to N288 residues) expressed in HEK293 cells assessed as residual activity at 1000 nM after 30 mins by Kinomescan method relative to control; type: cell-based; procedure, shortened: as §1
[17] = test system: Proto-oncogene tyrosine-protein kinase receptor Ret (Homo sapiens), P07949 [V804L]; assay: Inhibition of human partial length RET V804L mutant (E713 to D1014 residues) expressed in Escherichia coli BL21 assessed as residual activity at 1000 nM after 30 mins by Kinomescan method relative to control; procedure, shortened: as §1
[18] = molecular target: Serine/threonine-protein kinase RIO3 (Homo sapiens) (UniProt O14730); assay: Inhibition of wild-type human full length RIOK3 (M1 to E519 residues) expressed in Escherichia coli BL21 assessed as residual activity at 1000 nM after 30 mins by Kinomescan method relative to control
[19] = molecular target: TGF-beta receptor type-1 (Homo sapiens) (UniProt P36897); assay: Inhibition of wild-type human partial length TGFBR1 (D179 to M503 residues) expressed in Escherichia coli BL21 assessed as residual activity at 1000 nM after 30 mins by Kinomescan method relative to control
[20] = molecular target: Wee1-like protein kinase 2 (Homo sapiens) (UniProt P0C1S8); assay: Inhibition of wild-type human partial length WEE2 (M204 to K492 residues) expressed in Escherichia coli BL21 assessed as residual activity at 1000 nM after 30 mins by Kinomescan method relative to control
[21] = molecular target: Serine/threonine-protein kinase WNK3 (Homo sapiens) (UniProt Q9BYP7); assay: Inhibition of wild-type human partial length WNK3 (M1 to D434 residues) expressed in HEK293 cells assessed as residual activity at 1000 nM after 30 mins by Kinomescan method relative to control; type: cell-based

Serine/threonine-protein kinase DCLK3 (Homo sapiens), sequence (Q9C098 whole entry, the tested form may be a part): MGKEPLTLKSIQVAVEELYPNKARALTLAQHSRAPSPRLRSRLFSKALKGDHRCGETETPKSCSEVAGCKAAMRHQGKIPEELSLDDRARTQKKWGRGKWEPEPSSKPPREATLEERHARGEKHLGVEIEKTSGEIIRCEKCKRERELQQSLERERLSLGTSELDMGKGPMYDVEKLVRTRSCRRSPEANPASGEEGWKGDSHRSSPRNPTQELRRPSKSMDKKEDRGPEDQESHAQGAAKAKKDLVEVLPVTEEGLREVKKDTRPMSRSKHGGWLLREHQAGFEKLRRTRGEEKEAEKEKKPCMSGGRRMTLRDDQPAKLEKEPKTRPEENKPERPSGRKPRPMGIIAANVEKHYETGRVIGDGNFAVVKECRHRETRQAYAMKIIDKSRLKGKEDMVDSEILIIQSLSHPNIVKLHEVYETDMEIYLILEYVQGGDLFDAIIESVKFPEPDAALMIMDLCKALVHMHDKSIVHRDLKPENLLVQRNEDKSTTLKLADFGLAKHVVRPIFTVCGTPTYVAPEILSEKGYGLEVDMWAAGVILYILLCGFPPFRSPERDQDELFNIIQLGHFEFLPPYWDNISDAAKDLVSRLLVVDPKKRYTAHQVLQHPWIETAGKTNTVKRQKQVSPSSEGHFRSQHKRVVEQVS
Dual specificity tyrosine-phosphorylation-regulated kinase 2 (Homo sapiens), sequence (Q92630 whole entry, the tested form may be a part): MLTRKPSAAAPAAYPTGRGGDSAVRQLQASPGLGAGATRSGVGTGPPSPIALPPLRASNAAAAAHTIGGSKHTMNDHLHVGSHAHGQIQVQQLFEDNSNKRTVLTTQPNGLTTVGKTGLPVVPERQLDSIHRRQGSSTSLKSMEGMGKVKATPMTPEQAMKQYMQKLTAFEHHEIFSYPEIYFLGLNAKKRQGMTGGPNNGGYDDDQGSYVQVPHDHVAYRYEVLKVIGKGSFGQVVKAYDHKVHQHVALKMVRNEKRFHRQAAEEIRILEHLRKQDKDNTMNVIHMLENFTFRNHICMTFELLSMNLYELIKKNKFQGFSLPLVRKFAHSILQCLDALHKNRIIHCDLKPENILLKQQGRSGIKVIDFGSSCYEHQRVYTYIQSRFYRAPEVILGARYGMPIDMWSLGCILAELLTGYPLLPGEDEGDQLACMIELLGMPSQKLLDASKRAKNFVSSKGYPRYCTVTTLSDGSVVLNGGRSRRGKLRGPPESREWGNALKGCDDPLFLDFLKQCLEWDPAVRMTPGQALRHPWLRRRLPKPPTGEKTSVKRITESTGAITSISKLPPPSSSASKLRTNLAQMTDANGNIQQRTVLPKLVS
Serine/threonine-protein kinase Nek1 (Homo sapiens), sequence (Q96PY6 whole entry, the tested form may be a part): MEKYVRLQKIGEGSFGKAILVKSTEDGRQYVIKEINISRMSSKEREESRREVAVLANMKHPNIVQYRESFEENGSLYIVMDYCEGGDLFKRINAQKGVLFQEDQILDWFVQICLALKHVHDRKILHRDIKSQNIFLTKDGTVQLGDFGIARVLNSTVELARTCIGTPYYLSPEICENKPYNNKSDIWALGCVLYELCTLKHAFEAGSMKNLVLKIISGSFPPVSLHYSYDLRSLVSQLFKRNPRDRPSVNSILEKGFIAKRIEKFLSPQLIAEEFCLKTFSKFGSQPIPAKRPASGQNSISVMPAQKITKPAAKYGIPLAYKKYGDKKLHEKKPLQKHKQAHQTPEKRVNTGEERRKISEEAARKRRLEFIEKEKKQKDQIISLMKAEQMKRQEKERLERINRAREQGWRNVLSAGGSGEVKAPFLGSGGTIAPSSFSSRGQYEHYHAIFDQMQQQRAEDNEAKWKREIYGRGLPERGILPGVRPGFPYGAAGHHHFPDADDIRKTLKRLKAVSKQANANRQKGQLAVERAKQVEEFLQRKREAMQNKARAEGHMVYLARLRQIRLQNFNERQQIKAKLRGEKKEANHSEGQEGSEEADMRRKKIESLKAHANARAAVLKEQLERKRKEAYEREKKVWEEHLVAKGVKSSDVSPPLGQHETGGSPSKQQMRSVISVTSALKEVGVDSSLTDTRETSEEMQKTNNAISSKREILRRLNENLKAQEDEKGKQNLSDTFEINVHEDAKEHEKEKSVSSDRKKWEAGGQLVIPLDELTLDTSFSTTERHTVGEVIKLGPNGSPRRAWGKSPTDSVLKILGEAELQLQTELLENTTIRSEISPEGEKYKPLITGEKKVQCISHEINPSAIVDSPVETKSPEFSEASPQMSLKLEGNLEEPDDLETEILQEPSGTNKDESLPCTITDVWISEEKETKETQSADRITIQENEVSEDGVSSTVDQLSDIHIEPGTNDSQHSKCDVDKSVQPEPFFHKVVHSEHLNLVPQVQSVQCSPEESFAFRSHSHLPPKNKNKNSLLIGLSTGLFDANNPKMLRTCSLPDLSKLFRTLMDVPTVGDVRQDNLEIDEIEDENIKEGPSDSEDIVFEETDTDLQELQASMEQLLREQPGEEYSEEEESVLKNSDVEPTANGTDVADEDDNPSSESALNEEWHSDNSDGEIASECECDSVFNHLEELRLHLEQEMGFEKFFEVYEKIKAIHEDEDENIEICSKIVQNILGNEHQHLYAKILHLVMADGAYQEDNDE
Mitogen-activated protein kinase kinase kinase 1 (Homo sapiens), sequence (Q13233 whole entry, the tested form may be a part): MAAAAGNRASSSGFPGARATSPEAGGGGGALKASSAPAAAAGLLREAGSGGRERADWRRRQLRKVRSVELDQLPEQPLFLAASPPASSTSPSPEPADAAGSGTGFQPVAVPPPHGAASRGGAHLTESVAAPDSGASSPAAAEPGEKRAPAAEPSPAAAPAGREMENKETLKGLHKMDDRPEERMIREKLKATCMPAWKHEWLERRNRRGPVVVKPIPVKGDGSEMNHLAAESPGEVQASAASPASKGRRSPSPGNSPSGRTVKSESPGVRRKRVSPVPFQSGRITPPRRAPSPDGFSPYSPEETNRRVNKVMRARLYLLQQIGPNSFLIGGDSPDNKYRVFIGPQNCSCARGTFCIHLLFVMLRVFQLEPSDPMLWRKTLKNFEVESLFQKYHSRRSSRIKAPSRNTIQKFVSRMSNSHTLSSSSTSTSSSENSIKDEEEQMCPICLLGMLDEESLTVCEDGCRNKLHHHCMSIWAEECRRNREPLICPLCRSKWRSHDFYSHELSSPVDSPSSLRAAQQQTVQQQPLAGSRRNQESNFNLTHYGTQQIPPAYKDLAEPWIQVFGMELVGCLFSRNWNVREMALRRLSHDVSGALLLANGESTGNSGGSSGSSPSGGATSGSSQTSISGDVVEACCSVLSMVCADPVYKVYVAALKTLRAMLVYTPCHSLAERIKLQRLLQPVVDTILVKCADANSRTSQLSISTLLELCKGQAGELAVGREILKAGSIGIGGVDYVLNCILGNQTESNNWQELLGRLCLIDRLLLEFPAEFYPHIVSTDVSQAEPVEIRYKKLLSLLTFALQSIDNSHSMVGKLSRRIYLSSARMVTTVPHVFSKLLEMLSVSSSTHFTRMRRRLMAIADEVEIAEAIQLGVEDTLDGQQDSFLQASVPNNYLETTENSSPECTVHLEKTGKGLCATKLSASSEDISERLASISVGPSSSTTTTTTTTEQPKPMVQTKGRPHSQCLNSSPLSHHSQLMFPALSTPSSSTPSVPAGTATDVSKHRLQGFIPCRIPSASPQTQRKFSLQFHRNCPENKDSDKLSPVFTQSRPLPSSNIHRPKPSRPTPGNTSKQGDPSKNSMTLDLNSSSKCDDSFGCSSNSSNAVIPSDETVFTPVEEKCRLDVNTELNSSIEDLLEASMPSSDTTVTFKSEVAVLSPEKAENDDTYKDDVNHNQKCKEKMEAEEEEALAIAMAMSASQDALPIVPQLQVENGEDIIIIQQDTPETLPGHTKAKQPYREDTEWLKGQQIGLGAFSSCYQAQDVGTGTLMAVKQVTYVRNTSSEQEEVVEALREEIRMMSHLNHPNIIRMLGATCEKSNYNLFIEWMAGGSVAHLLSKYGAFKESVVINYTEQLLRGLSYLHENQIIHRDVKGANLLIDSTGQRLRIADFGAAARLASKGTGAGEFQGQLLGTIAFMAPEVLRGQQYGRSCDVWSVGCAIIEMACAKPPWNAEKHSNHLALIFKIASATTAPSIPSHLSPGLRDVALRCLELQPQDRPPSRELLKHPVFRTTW
Beta-adrenergic receptor kinase 1 (Homo sapiens), sequence (P25098 whole entry, the tested form may be a part): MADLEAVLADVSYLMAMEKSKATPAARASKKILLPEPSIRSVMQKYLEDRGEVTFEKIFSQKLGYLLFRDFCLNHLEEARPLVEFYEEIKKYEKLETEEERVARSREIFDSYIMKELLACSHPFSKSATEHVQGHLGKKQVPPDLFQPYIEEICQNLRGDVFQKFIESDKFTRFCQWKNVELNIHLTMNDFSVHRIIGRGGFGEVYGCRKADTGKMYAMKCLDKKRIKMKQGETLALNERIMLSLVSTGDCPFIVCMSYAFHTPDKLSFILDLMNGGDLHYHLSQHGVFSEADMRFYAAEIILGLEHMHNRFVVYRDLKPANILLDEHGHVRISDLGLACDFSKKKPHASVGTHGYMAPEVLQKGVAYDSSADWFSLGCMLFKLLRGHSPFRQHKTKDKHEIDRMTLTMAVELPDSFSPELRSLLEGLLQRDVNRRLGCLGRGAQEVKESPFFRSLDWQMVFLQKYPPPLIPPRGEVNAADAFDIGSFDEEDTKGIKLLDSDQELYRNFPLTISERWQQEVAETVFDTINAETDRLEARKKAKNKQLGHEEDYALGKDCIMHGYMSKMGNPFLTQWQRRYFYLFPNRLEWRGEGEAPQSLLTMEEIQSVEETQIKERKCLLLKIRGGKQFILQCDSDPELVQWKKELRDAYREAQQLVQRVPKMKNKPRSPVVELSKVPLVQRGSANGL
Casein kinase I isoform alpha-like (Homo sapiens), sequence (Q8N752 whole entry, the tested form may be a part, canonical isoform): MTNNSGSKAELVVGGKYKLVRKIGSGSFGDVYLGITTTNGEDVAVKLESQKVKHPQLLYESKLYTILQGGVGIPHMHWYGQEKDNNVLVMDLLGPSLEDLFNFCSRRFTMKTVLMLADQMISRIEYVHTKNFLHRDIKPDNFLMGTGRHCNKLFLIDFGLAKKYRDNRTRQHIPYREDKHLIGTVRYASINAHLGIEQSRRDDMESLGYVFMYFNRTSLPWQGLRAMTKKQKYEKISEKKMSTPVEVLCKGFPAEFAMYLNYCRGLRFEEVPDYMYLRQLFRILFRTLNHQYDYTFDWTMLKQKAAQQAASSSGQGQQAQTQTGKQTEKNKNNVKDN

## COc1cc(OC)c(Cl)c(N2Cc3cnc(Nc4ccc(F)cc4)nc3N(C3CCN(C(=O)/C=C/CN(C)C)CC3)C2=O)c1Cl
[1]
  Activity: 98%
[2]
  Activity: 88%
[3]
  Activity: 100%
[4]
  Activity: 100%
[5]
  Activity: 100%
[6]
  Activity: 81%
[7]
  Activity: 81%
[8]
  Activity: 100%
[9]
  Activity: 90%
[10]
  Activity: 100%
[11]
  Activity: 87%
[12]
  Activity: 100%
[13]
  Activity: 100%
[14]
  Activity: 0.8%
[15]
  Activity: 73%
[16]
  Activity: 100%
[17]
  Activity: 94%
[18]
  Activity: 97%
[19]
  Activity: 95%
[20]
  Activity: 99%
[21]
  Activity: 86%
